ChEMBL document CHEMBL1155976, “Synthesis and preliminary pharmacological evaluation of imidazo[2,1-f]purine-2,4-dione derivatives” (Eur J Med Chem, 2009)
Active and inactive are the calls of the source. The rule behind the calls is not given here.

Legend:
[1] = target: T1, 5-hydroxytryptamine receptor 1A (Rattus norvegicus, UniProt P19327); test: Displacement of [3H]8-OH-DPAT from 5HT1A receptor in rat cerebral cortex after 15 mins by liquid scintillation counting; type: tissue-based
T1 sequence (P19327 whole entry): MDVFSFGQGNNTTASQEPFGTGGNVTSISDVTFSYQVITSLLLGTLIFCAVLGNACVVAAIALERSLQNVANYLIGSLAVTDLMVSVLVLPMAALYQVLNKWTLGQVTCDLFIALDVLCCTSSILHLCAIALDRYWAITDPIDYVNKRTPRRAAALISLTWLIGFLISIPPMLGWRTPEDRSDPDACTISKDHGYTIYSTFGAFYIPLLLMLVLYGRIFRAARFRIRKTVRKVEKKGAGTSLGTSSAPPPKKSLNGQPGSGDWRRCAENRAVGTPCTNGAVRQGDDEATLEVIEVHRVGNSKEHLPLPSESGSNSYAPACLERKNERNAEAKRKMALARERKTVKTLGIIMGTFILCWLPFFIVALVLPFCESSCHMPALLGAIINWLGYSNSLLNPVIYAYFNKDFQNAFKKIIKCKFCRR

[2] = target: 5-hydroxytryptamine receptor 2A (Rattus norvegicus, UniProt P14842); test: Displacement of [3H]ketanserin from 5HT2A receptor in rat cerebral cortex after 20 mins by liquid scintillation counting; type: tissue-based
Sequence of 5-hydroxytryptamine receptor 2A (P14842 whole entry): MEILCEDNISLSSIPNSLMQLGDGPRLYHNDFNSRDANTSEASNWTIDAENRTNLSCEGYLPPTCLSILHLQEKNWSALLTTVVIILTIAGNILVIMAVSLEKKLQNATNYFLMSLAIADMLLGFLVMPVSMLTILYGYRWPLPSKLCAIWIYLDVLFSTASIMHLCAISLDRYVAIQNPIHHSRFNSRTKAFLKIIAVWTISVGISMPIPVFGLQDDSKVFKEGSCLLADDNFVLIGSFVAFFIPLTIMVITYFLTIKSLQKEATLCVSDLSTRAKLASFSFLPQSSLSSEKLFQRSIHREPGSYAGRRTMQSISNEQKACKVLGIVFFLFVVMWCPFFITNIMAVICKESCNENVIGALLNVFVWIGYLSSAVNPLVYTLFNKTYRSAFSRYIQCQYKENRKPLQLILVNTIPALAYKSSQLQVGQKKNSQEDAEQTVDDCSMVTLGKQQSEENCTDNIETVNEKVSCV
Procedure, shortened: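 Rat cerebral cortex homogenised in 50 mM Tris-HCl pH 7.7, spun at 32000 × g, preincubated 10 min at 37 °C, resuspended in 50 volumes. Incubated with 0.6 nM [3H]-ketanserin and test agent (10^-10 to 10^-4 M) at 37 °C for 20 min; mianserin as displacer. GF/B filtration, scintillation counting; Ki from ≥3 experiments, 10 concentrations in triplicate.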

[3] = target: D(2) dopamine receptor (Rattus norvegicus, UniProt P61169); test: Displacement of [3H]spiperone from dopamine D2 receptor in rat striatum membrane after 30 mins by liquid scintillation counting; type: cell membranes
Sequence of D(2) dopamine receptor (P61169 whole entry): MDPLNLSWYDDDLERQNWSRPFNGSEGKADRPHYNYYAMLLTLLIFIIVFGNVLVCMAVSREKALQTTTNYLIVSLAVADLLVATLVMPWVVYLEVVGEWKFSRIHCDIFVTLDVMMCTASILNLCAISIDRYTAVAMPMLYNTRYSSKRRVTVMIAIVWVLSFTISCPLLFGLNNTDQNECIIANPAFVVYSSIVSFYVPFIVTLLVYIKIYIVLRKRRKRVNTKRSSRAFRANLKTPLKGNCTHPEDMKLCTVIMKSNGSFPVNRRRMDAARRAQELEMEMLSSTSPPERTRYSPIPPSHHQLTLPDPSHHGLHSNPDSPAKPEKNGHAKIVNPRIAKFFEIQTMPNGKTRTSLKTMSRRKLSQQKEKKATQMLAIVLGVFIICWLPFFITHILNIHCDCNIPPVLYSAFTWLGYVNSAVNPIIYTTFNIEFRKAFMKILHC
Procedure, shortened: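 Rat striatum homogenised in 50 mM potassium phosphate pH 7.4 and spun twice at 20000 × g. Membranes (3 mg wet weight) incubated with 1 nM [3H]-spiperone and test agent in 0.5 ml for 30 min at 37 °C. Nonspecific binding with (+)butaclamol. GF/B filtration, two washes with ice-cold buffer, scintillation counting; Ki from ≥3 experiments, 10 concentrations in triplicate.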

[4] = tested on: Rattus norvegicus; test: Behavioral activity in Wistar rat assessed as reduction of 8-OH-DPAT-induced lower lip retraction at 10 to 20 mg/kg, ip administered 45 mins before 8-OH-DPAT challenge
[5] = tested on: Mus musculus; test: Agonist activity at 5HT1A receptor in Swiss albino mouse assessed as decrease in rectal temperature at 10 mg/kg, ip after 60 mins in presence of WAY 100635 administered 15 mins before drug challenge; type: functional, organism-based; design: dose 10 mg/kg
Procedure, shortened: (§1)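 Male Albino Swiss mice (24–28 g). WAY 100635 (0.1 mg/kg, sc, in distilled water) given 15 min before test agent (ip, suspended in 1% Tween 80, 10 ml/kg). Rectal temperature recorded 30 and 60 min after test agent injection. Expressed as Δt versus basal temperature at the start of the experiment.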

[6] = tested on: Mus musculus; test: Agonist activity at 5HT1A receptor in Swiss albino mouse assessed as decrease in rectal temperature at 5 mg/kg, ip after 60 mins; type: functional, organism-based; design: dose 5 mg/kg
Procedure, shortened: (§2)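 Male Albino Swiss mice (24–28 g), free food and water, room at 20 ± 1 °C; test agent suspended in 1% aqueous Tween 80, given ip at 10 ml/kg. Rectal temperature read with a thermometer at 30, 60, 90 and 120 min after dosing. Result expressed as Δt from basal temperature taken at the start; six to ten animals per group, each used once.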

[7] = tested on: Mus musculus; test: Agonist activity at 5HT1A receptor in Swiss albino mouse assessed as decrease in rectal temperature at 5 mg/kg, ip after 30 mins; type: functional, organism-based; design: dose 5 mg/kg; procedure, shortened: as §2
[8] = tested on: Mus musculus; test: Agonist activity at 5HT1A receptor in Swiss albino mouse assessed as decrease in rectal temperature at 10 mg/kg, ip after 60 mins; type: functional, organism-based; design: dose 10 mg/kg; procedure, shortened: as §2
[9] = tested on: Mus musculus; test: Agonist activity at 5HT1A receptor in Swiss albino mouse assessed as decrease in rectal temperature at 5 mg/kg, ip after 120 mins; type: functional, organism-based; design: dose 5 mg/kg; procedure, shortened: as §2
[10] = tested on: Mus musculus; test: Agonist activity at 5HT1A receptor in Swiss albino mouse assessed as decrease in rectal temperature at 5 mg/kg, ip after 90 mins; type: functional, organism-based; design: dose 5 mg/kg; procedure, shortened: as §2
[11] = tested on: Mus musculus; test: Agonist activity at 5HT1A receptor in Swiss albino mouse assessed as decrease in rectal temperature at 10 mg/kg, ip after 30 mins in presence of WAY 100635 administered 15 mins before drug challenge; type: functional, organism-based; design: dose 10 mg/kg; procedure, shortened: as §1
[12] = tested on: Mus musculus; test: Agonist activity at 5HT1A receptor in ip dosed Swiss albino mouse assessed as decrease in rectal temperature; type: functional, organism-based; procedure, shortened: as §2
[13] = tested on: Rattus norvegicus; test: Behavioral activity in Wistar rat assessed as reduction of 8-OH-DPAT-induced lower lip retraction at 10 to 20 mg/kg, ip administered 45 mins before 8-OH-DPAT challenge; type: functional, organism-based
[14] = tested on: Rattus norvegicus; test: Behavioral activity in Wistar rat assessed as induction of lower lip retraction at 10 to 20 mg/kg, ip; type: functional, organism-based
Procedure, shortened: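 Male Wistar rats (290–310 g); agent ip in 1% Tween 80 at 2 ml/kg. Rats housed singly in cages and scored 15, 30 and 45 min after dosing: 0 = lower incisors not visible, 0.5 = partly, 1 = fully visible. Maximum total score 3 per rat.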

[15] = tested on: Mus musculus; test: Agonist activity at 5HT1A receptor in Swiss albino mouse assessed as decrease in rectal temperature at 10 mg/kg, ip after 30 mins; type: functional, organism-based; design: dose 10 mg/kg; procedure, shortened: as §2
[16] = tested on: Mus musculus; test: Agonist activity at 5HT1A receptor in Swiss albino mouse assessed as decrease in rectal temperature at 10 mg/kg, ip after 120 mins; type: functional, organism-based; design: dose 10 mg/kg; procedure, shortened: as §2
[17] = tested on: Mus musculus; test: Agonist activity at 5HT1A receptor in Swiss albino mouse assessed as decrease in rectal temperature at 10 mg/kg, ip after 90 mins; type: functional, organism-based; design: dose 10 mg/kg; procedure, shortened: as §2
[18] = tested on: Mus musculus; test: Antidepressant activity in Swiss albino mouse assessed as reduction of immobility time at 10 mg/kg, ip administered 30 mins before test by forced swimming test; type: functional; conditions: route intraperitoneal
Procedure, shortened: (§3)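 Male Albino Swiss mice (24–28 g); agent suspended in 1% aqueous Tween 80, ip 10 ml/kg, 30 min before the test. Total immobility time scored over the last 4 min of a 6-min swim session. n = 8–10 mice per group; mean ± SEM, compared with vehicle.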

[19] = tested on: Mus musculus; test: Sedative activity in Swiss albino mouse assessed as reduction on spontaneous locomotor activity at 30 mg/kg, ip administered 30 mins before test measured for 6 mins; type: ADME, organism-based; design: dose 30 mg/kg, route intraperitoneal; conditions: in vivo, 0.1 h
Procedure, shortened: (§4)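 Male Albino Swiss mice (24–28 g); agent ip in 1% Tween 80, 30 min before the test. Locomotor activity counted as number of crossings during 6-min and 30-min sessions. n = 8–10 mice per group; mean ± SEM versus vehicle.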

[20] = tested on: Mus musculus; test: Sedative activity in Swiss albino mouse assessed as reduction on spontaneous locomotor activity at 20 mg/kg, ip administered 30 mins before test measured for 30 mins; type: ADME, organism-based; design: dose 20 mg/kg, route intraperitoneal; conditions: in vivo, 0.5 h; procedure, shortened: as §4
[21] = tested on: Mus musculus; test: Anxiolytic activity in Swiss albino mouse assessed as number of punished crossings at 20 mg/kg, ip. administered 30 mins before test measured for 60s by four plate test; type: functional
Procedure, shortened: (§5)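 Male Albino Swiss mice. Box with four metal floor plates separated by 4 mm gaps; 120 V between adjacent plates for 0.5 s delivered on crossing. Mice explored 15 s before testing. Agent (ip, 1% Tween 80) given 30 min before the test. Punished crossings counted; n = 10 mice per group, mean ± SEM.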

[22] = tested on: Mus musculus; test: Antidepressant activity in Swiss albino mouse assessed as reduction of immobility time at 30 mg/kg, ip administered 30 mins before test by forced swimming test; type: functional; conditions: route intraperitoneal; procedure, shortened: as §3
[23] = species: Mus musculus; conditions: Swiss albino, 20 mg/kg
[24] = species: Mus musculus; conditions: Swiss albino, 20 mg/kg; remark: listed apart in the source
[25] = species: Mus musculus; conditions: Swiss albino, 20 mg/kg; remark: listed apart in the source
[26] = tested on: Mus musculus; test: Sedative activity in Swiss albino mouse assessed as reduction on spontaneous locomotor activity at 20 mg/kg, ip administered 30 mins before test measured for 6 mins; type: ADME, organism-based; design: dose 20 mg/kg, route intraperitoneal; conditions: in vivo, 0.1 h; procedure, shortened: as §4
[27] = species: Mus musculus; conditions: Swiss albino, 20 mg/kg; remark: listed apart in the source
[28] = species: Mus musculus; conditions: Swiss albino, 20 mg/kg; remark: listed apart in the source
[29] = tested on: Mus musculus; test: Anxiolytic activity in Swiss albino mouse assessed as number of punished crossings at 30 mg/kg, ip administered 30 mins before test measured for 60s by four plate test; type: functional; conditions: route intraperitoneal; procedure, shortened: as §5
[30] = tested on: Mus musculus; test: Sedative activity in Swiss albino mouse assessed as reduction on spontaneous locomotor activity at 30 mg/kg, ip administered 30 mins before test measured for 30 mins; type: ADME, organism-based; design: dose 30 mg/kg, route intraperitoneal; conditions: in vivo, 0.5 h; procedure, shortened: as §4
[31] = tested on: Mus musculus; test: Antidepressant activity in Swiss albino mouse assessed as reduction of immobility time at 20 mg/kg, ip administered 30 mins before test by forced swimming test; type: functional; conditions: route intraperitoneal; procedure, shortened: as §3
[32] = species: Mus musculus; conditions: Swiss albino, 20 mg/kg; remark: listed apart in the source
[33] = tested on: Mus musculus; test: Anxiolytic activity in Swiss albino mouse assessed as number of punished crossings at 10 mg/kg, ip administered 30 mins before test measured for 60s by four plate test; type: functional; conditions: route intraperitoneal; procedure, shortened: as §5

For `Cn1c(=O)c2c(nc3n2CC(C(=O)NCCN2CCN(c4cccc(Cl)c4)CC2)N3)n(C)c1=O` (centres undefined), which Ki [1] is on record?
Its Ki is over 1000 nM.

For `Cn1c(=O)c2c(nc3nc(NCCCN4CCN(c5ccccc5)CC4)c(Br)cn32)n(C)c1=O`, which Ki [2] is on record?
The Ki was 297 nM.

What does the source list for `Cn1c(=O)c2c(nc3n(CCCN4CCN(c5cccc(Cl)c5)CC4)ccn23)n(C)c1=O`?
Ki [1]: > 1000 nM; Ki [3]: > 1000 nM; Ki [2]: 91.5 nM

`COc1ccccc1N1CCN(CCN(C(=O)C2CCCCC2)c2ccccn2)CC1` was tested. Which Activity [4] did it give?
Its Activity is “Active”.

What does the source list for `Cn1c(=O)c2c(nc3n(CCCN4CCN(c5ccccc5)CC4)c(-c4ccccc4)cn23)n(C)c1=O`?
Ki [1]: 96.5 nM; Ki [3]: > 1000 nM; Ki [2]: 813 nM

What does the source list for `COc1ccccc1N1CCN(CCCn2c(C)cn3c4c(=O)n(C)c(=O)n(C)c4nc23)CC1`?
deltaT [5]: -0.9 °C; deltaT [6]: -0.4 °C; deltaT [7]: -0.4 °C; deltaT [8]: -0.5 °C; deltaT [9]: -0.1 °C; deltaT [10]: -0.3 °C; Ki [1]: 16.8 nM; deltaT [11]: -1 °C; Activity [12]: Dose-dependent effect; Activity [13]: inactive; Activity [14]: inactive; Ki [3]: 345 nM; deltaT [15]: -0.9 °C; Ki [2]: > 1000 nM; deltaT [16]: -0.2 °C; deltaT [17]: -0.6 °C

Which results are given for `COc1ccccc1N1CCN(CCCn2ccn3c4c(=O)n(C)c(=O)n(C)c4nc23)CC1`?
Activity [18]: 134.2 s; Activity [19]: 198; Activity [20]: 925.8; Activity [21]: 2.5; Activity [22]: 101.3 s; deltaT [8]: -0.6 °C; deltaT [23]: -1.8 °C; deltaT [24]: -0.9 °C; deltaT [25]: -0.5 °C; Ki [1]: 25.4 nM; Activity [12]: Dose-dependent effect; Activity [26]: 353.4; deltaT [27]: -1.1 °C; deltaT [28]: -1.3 °C; Activity [29]: 2.5; Activity [30]: 567.6; Ki [3]: 839 nM; deltaT [15]: -0.7 °C; Ki [2]: > 1000 nM; Activity [31]: 104.8 s; deltaT [32]: -1 °C; deltaT [17]: -0.3 °C

Which results are given for `Cn1c(=O)c2c(nc3n(CCCN4CCN(c5ccccc5)CC4)ccn23)n(C)c1=O`?
Activity [18]: 147.5 s; Activity [19]: 139.2; Activity [20]: 255.6; Activity [21]: 6.3; Activity [22]: 88.9 s; deltaT [6]: -0.4 °C; deltaT [7]: -0.6 °C; deltaT [8]: -0.4 °C; deltaT [9]: 0 °C; deltaT [10]: -0.2 °C; Ki [1]: 24.8 nM; deltaT [11]: -0.3 °C; Activity [12]: Dose-dependent effect; Activity [26]: 146.4; Activity [13]: Active; Activity [30]: 221; Ki [3]: > 1000 nM; deltaT [15]: -1.2 °C; Ki [2]: > 1000 nM; Activity [31]: 87.9 s; Activity [33]: 4.7; deltaT [17]: -0.4 °C
